Cl transport mod: KCC2 (human) Cl- transport modulation | KCC2 cells, thallium flux FluoZin-2 fluorescence | B-score of Tl+ flux slope (higher = more flux/activation; lower = inhibition) at 10 µM | 2.2% of 190,000 active | AID 1456;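 active = thallium flux slope and its plate-corrected score both differing from the plate sample mean at a set confidence after two filtering rounds, in either direction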;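 also: slope of fluorescence scaled to starting intensity during 10 to 20 s after thallium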
Mot1-301 SUMO: SUMOylation pathway inhibition by Mot1-301 growth rescue; AID 2716; S. cerevisiae Mot1-301 growth rescue, ATP luminescence, 38.5C; percent above DMSO median, 100 means doubled; 1% of 320,000 active; growth rescue, % at 18.8 µM;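 active = every valid replicate shows activation above 250% relative to neutral control wells; inactive = the rest, any valid replicate at or below 250%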;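 also: OY570 slx delta 5 strain wells were the positive control but not used for scaling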
AI-2 QS mod: modulates the Vibrio harveyi AI-2 quorum sensing system | activity change, % at 7.5 µM | AID 2094 | 0.4% of 300,000 active | Vibrio harveyi JMH597 AI-2 luminescence/OD600 ratio, 9 h; active compounds read low; strain lacks LuxN and CqsS sensors; 0 = neutral-control median; in the data active = activity change below about -75%, passing the limit was not always enough;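 also: luminescence divided by OD600 gain over 9 h not by final OD600 alone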
KCNQ1 act: human KCNQ1 channel potentiation or activation; P51787; CHO-K1 KCNQ1, thallium flux FluxOR fluorescence; active compounds read high; B-score at 10 µM; 0.35% of 310,000 active; AID 2648;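 active = fluorescence ratio B-score, a plate-corrected score, at least three library SD, with initial intensity B-score within 5 SD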
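Assay system: CHO-K1 cells stably expressing KCNQ1; Medium: assay buffer with matched DMSO; Also added: K+/Tl+ depolarizing stimulus; Dosing: single dose; Timing: dye 90 min, compound 20 min, room temperature; Measured by: kinetic FluxOR thallium fluorescence, 10-s 1-Hz baseline, 110-s post-stimulus read; Read-out: peak-minus-minimum fluorescence over initial fluorescence, negative-control normalized, B-scored.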
hERG rescue: shields human hERG channel from block by proarrhythmic agents; AID 1511; 0.51% of 310,000 active; activation (rescue from dofetilide block), less the hit threshold, % at 10 µM; CHO-hERG, FluxOR thallium flux, dofetilide IC70 present; Q12809;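 active = activation above the mean of controls blocked by dofetilide plus 5 SD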;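 also: thallium influx through hERG after potassium depolarization seen as dye fluorescence rise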
KCNQ1 block: blocks the human KCNQ1 potassium channel; 1.3% of 310,000 active; B-score at 10 µM; AID 2642; P51787; CHO-K1 KCNQ1, FluxOR thallium flux fluorescence; active compounds read high;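 active = compounds whose thallium flux B-score, printed positive for inhibition, exceeds three library SD while starting fluorescence stays within three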;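 also: channel opened by potassium depolarization with thallium stimulus after 20 min compound exposure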
An asterisk follows results filed as active; i = inactive; / = not tested or not shown. Most compounds without a hit are left out; they make up all but 4.2% or so of the library.

SMILES | Cl transport mod | Mot1-301 SUMO | AI-2 QS mod | KCNQ1 act | hERG rescue | KCNQ1 block
CCn1c(=O)c(C(=O)NNS(=O)(=O)c2ccc(Cl)cc2)c(O)c2ccccc21 | -0.18 | 15 | 43 | i | -14 | 6*
O=C(c1ccccn1)N1CCN(c2cccc(C(F)(F)F)c2)CC1 | 0.78 | 363* | 26 | i | -16 | i
NC(=S)NNC(=O)COc1ccccc1O | -0.22 | 87 | 19 | i | -5 | i
C[N+](C)(C)C[C@H](O)CC(=O)[O-] | / | -16 | 15 | i | -4 | i
CCCc1n(CC)c2ccccc2[n+]1CC(O)COC1CCCCC1 (stereo not drawn) | 0.19 | 181 | 10 | i | -6 | i
Cc1cccc(C(=O)NC2CCN(CC(=O)Nc3ccccc3Cl)CC2)c1 | / | -9 | 3 | i | -10 | i
O=C(/C=C/c1ccco1)NC(=S)Nc1ccccc1 | / | -11 | -77* | i | -5 | i
COc1ccc(-c2nc3ccccc3[nH]2)cc1 | 0.068 | -42 | 9 | i | -4 | i
N#C/C(=N\Nc1cccc(C(F)(F)F)c1)C(=O)c1csc(-c2cccnc2)n1 | -6.1* | 22 | 87 | i | -32 | 7*
COC(=O)N1C(=O)[C@@](Cc2ccccc2)(c2ccccc2)N1C(=O)OC | / | -3 | 15 | i | 5.4* | i
Cc1c(NS(=O)(=O)c2ccc(Br)cc2)c(=O)n(-c2ccccc2)n1C | / | 3 | 5 | i | -1 | i
OC[C@@H](O)C1OC2NC(=S)OC2C1O (stereo partly drawn) | / | 2 | 17 | i | 7.7* | i
Cc1ccc(CNC(=O)CCc2cn(C)c3ccccc23)cc1 | / | -10 | 1 | i | -1 | i
COc1ccccc1NC(=O)c1ccc(COc2ccccc2Br)o1 | / | -13 | 22 | i | -7 | i
CCOC(=O)CSc1nc2c([nH]c3ccccc32)c(=O)n1C | 0.41 | -9 | 31 | i | 6.7* | i
COc1ccc(C2(NC(C)=O)CCN(C(=O)c3ccco3)CC2)cc1 | 0.67 | -4 | 5 | i | -3 | i
CCOc1ccc(S(=O)(=O)N2CCC(C(=O)NCCN3CCOCC3)CC2)cc1C | / | 1 | 7 | i | -6 | i
N#Cc1c(N)nc(SCc2ccncc2)c(C#N)c1-c1cccs1 | 0.36 | 29 | 37 | i | -15 | i
Cc1sc2nc(CSCC(=O)NC3(C#N)CCCCC3)[nH]c(=O)c2c1C | / | -7 | / | / | / | /
Cc1ccc(-n2ncc(C(=O)Nc3cc(Cl)ccc3Cl)c2C2CCNCC2)cc1 | -0.64 | / | 7 | i | -5 | i
COCCN(Cc1nc2ccccc2c(=O)[nH]1)C(=O)COc1cccc(C(C)=O)c1 | / | -2 | / | / | / | /
O=C(CCNc1cccc(F)c1)c1cccc([N+](=O)[O-])c1 | -0.65 | 12 | 24 | i | -20 | 8*
COC(=O)C1=C(C)Nc2nnnn2C1c1ccccc1Cl (stereo not drawn) | -0.042 | 339* | 15 | / | / | /
COc1ccccc1N1CCN(CC(=O)Nc2c(C)n(C)n(-c3ccccc3)c2=O)CC1 | 0.019 | 7 | 9 | i | -11 | i
O=C(CCCn1nnnc1CN1CCOCC1)N1CCN(c2ccccc2F)CC1 | / | -22 | 8 | 8* | -9 | i
O=C(NN1C(=O)C2C(c3ccccc3)C=CC(c3ccccc3)C2C1=O)c1ccccc1 (stereo not drawn) | 0.76 | 14 | 17 | i | 8.6* | i
COC(=O)c1cccc(NC(=S)Nc2cccc(Cl)c2C)c1 | -0.05 | -12 | 7 | i | -12 | i
O=c1[nH]cc(-c2ccccc2)c(=O)[nH]1 | 1.3 | 8 | 17 | 12* | -2 | i
CCCC(C(=O)NC1CCCC1)N(C(=O)c1snc(C(N)=O)c1N)c1ccc(F)cc1 (stereo not drawn) | / | / | -3 | i | -10 | i
COC(=O)C1(c2ccccc2)NC(c2ccc(O)cc2)C2C(=O)N(c3ccc4c(c3)OCO4)C(=O)C21 (stereo not drawn) | 0.09 | 260* | 18 | i | -5 | i

From PubChem
